{"source": "paper PMC6072596", "about": "(Molecular cancer therapeutics, 2018)", "key": {"[1]": {"system": "human glioma cell lines LN18, U1242, T98G, DBTRG, U87MG", "assay": "Radiosurvival of human glioma cell line panel with AZ32", "type": "cell-based", "details": "LN18, U1242, T98G (mutant p53), U87MG (wild-type p53)"}, "U87/shp53 cells [2]": {"system": "U87/shp53 cells", "assay": "Radiosensitization of U87/shp53 versus parental U87/puro cells", "type": "cell-based, human", "details": "AZ32 3 µM"}, "mouse GL261 glioma cells": {"system": "mouse GL261 glioma cells", "assay": "Mitotic catastrophe triple staining", "type": "cell-based", "details": "24 hr", "outline": "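GL261 cells on chamber slides (DMEM, 10% FBS, 37°C, 5% CO2) were treated with test compound 3 µM and/or 2 Gy, or left untreated. Fixed at 24 hr and immunostained for γ-H2AX, p-(S10)-histone H3 and cleaved caspase 3, with DAPI counterstain; confocal imaging. Triple-positive cells were counted as mitotic catastrophe and expressed as a fraction of all cells.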"}, "ATR": {"target": "ATR (Homo sapiens, UniProt Q13535)", "assay": "Kinase selectivity, biochemical PIKK enzyme activity: ATR"}, "U87/shp53 cells [3]": {"system": "U87/shp53 cells", "assay": "Live cell imaging of aberrant mitoses in U87/shp53 versus parental cells", "type": "cell-based, human", "details": "AZ32 3 µM, 5 Gy, time-lapse 16 hrs", "outline": "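U87 cells expressing H2B-mCherry and EGFP-Centrin2 were transduced with shp53 pLKO.1 puro or pBabe-puro, puromycin-selected and FACS-sorted mCherry+/EGFP+. They were grown 48–72 hr on glass-bottom dishes, given test compound 3 µM before 5 Gy, then imaged by spinning-disk confocal every 7 min from 2 hr post-IR for 16 hr. Aberrant mitoses were scored visually from chromatin and/or centrosome morphology.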"}, "pS1981ATM": {"target": "pS1981ATM (Homo sapiens, UniProt Q13315)", "sequence (Q13315 whole entry)": "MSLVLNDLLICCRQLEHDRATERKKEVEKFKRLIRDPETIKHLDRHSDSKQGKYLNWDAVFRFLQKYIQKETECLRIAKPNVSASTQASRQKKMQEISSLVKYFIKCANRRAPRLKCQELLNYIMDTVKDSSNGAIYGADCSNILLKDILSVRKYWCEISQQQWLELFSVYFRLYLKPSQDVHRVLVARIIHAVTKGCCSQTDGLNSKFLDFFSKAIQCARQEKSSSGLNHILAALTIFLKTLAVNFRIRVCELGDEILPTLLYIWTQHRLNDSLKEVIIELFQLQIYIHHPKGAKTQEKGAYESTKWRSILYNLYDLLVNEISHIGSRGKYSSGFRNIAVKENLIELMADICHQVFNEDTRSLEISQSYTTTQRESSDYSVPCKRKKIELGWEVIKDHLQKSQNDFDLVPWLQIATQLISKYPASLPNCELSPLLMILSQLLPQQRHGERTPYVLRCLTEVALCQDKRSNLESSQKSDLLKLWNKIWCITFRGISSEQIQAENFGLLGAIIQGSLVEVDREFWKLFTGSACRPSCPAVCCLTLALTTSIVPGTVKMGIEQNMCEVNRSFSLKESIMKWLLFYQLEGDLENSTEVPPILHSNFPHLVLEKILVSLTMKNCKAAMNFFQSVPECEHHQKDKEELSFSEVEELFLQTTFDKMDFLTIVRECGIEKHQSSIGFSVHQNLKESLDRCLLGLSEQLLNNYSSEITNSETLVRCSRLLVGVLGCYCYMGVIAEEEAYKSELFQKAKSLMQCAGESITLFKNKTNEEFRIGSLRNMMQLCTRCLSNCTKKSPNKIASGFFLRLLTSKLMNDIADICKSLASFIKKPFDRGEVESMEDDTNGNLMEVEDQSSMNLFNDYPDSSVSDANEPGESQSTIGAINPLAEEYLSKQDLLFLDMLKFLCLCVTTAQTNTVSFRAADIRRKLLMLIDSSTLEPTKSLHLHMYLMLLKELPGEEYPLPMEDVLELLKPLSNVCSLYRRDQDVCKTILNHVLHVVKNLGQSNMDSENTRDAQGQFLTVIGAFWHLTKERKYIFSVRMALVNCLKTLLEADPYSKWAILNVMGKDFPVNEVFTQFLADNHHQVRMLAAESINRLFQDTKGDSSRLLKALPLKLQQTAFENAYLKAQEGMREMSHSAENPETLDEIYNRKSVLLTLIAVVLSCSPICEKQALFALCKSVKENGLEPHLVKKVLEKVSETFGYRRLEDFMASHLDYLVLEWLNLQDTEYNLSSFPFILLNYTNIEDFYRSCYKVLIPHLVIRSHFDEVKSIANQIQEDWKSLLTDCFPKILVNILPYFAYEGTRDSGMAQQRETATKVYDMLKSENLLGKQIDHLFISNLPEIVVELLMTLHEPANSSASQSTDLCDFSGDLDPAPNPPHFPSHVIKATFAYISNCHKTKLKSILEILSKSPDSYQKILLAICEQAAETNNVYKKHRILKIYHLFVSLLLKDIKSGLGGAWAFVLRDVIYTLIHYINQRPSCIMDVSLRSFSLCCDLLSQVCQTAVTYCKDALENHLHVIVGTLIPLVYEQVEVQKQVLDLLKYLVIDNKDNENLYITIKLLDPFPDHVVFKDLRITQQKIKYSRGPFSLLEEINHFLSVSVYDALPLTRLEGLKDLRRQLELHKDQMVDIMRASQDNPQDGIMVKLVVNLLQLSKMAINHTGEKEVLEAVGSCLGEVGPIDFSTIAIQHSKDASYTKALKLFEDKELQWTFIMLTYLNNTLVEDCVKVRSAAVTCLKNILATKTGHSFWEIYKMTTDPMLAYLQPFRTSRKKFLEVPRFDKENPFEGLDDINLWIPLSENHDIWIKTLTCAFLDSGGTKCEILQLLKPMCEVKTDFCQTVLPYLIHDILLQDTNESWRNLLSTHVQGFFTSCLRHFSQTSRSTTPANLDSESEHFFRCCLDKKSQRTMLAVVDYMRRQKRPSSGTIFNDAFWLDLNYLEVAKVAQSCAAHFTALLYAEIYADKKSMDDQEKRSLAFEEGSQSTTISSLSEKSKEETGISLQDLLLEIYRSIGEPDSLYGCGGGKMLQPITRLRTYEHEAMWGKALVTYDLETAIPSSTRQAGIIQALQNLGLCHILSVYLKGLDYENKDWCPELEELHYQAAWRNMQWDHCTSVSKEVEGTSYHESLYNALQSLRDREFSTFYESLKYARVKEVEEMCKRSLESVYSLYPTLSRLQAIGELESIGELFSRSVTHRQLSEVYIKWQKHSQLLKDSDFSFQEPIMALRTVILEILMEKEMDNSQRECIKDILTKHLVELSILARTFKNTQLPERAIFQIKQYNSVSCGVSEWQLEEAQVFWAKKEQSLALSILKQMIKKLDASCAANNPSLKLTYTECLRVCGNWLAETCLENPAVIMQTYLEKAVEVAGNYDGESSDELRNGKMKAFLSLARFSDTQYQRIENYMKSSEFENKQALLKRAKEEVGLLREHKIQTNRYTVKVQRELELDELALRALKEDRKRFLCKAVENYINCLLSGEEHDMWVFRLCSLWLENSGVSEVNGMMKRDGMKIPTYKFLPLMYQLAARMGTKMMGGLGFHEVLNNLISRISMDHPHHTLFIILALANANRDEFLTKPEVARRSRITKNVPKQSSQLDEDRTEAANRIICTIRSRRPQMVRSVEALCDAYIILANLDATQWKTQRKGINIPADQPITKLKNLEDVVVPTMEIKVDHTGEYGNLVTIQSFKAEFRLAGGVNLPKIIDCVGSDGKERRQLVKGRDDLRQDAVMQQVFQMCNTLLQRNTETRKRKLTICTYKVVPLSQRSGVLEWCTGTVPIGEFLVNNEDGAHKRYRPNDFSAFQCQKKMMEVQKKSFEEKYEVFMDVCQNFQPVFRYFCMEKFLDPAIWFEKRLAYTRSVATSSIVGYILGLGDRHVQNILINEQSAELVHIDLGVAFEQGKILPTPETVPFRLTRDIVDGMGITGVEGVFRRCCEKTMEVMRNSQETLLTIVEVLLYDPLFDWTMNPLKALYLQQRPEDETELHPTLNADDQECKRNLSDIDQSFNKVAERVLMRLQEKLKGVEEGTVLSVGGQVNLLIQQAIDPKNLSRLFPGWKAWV", "assay": "ATM cell assay", "type": "cell-based", "details": "read-out: pS1981ATM IC50 (ATM cell IC50)"}, "GL261 orthotopic glioma": {"system": "GL261 orthotopic glioma", "assay": "Syngeneic orthotopic mouse glioma model GL261/C57bl6, survival with radiation", "type": "in vivo"}, "[4]": {"system": "human HCT116 colon carcinoma cells", "assay": "Aberrant mitoses in isogenic HCT116 cells", "type": "cell-based", "details": "HCT116 p53−/− cells"}, "[5]": {"system": "human HCT116 colon carcinoma cells", "assay": "CFA radiosurvival of isogenic HCT116 cells", "type": "cell-based", "details": "HCT116 p53+/+ cells versus mutant p53 cells"}, "mouse GL261 cells": {"system": "mouse GL261 cells", "assay": "Radiosurvival colony-forming assay, GL261", "type": "cell-based", "details": "AZ32 3 µM, 2 and 4 Gy", "outline": "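Clonogenic radiosurvival in mouse GL261 cells grown in DMEM with 10% FBS. Cells were diluted and plated, exposed to test compound 3 µM or not, and irradiated at 0, 2 or 4 Gy. After about 2 weeks, colonies were stained with crystal violet and those of more than 50 cells were counted.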"}, "[6]": {"assay": "Mouse oral exposure: plasma and brain", "type": "in vivo", "details": "from Kpuu of Table 1"}, "[7]": {"assay": "Tolerability of AZ32 plus head irradiation in mice", "type": "in vivo", "details": "C57bl6 mice, AZ32 and 2×5 Gy conformal SARRP"}, "Cell permeability": {"assay": "Cell permeability", "type": "in vitro ADME"}, "[8]": {"system": "pp53 (S15), pKAP1 (S824) in mouse glioma GL261 cells", "assay": "Western blotting of DDR in GL261 cells", "type": "cell-based", "details": "5 Gy, AZ32 0.3, 1 or 3 µM", "outline": "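Mouse GL261 glioma cells, grown in DMEM with 10% FBS, got 5 Gy or no irradiation plus test compound (0.3, 1 or 3 µM), reference ATM inhibitor (3 µM) or neither. Extracts were western blotted for p-p53 Ser15 and p-KAP1 Ser824, with GAPDH or KAP1 as loading controls. Detection used Dylight-800 anti-rabbit and Alexa Fluor-680 anti-mouse secondaries.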"}, "[9]": {"system": "intracranial NCI-H2228 (BM) tumors", "assay": "NCI-H2228 non-small cell lung cancer brain metastasis model, survival", "type": "in vivo, mouse", "details": "nude mice, AZ32 50 mg/kg BID", "outline": "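Luciferase-expressing NCI-H2228 lung cancer cells, grown in DMEM with 10% FBS, were implanted in the brains of nude mice. Mice were randomized to vehicle, radiation alone, test compound 50 mg/kg BID alone, or test compound plus radiation. Tumours were tracked by bioluminescence imaging and survival was followed.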"}, "[10]": {"system": "ATM targets including p53-S15, KAP1-S824, and ATM auto-phosphorylation at S1981", "assay": "Western blotting of ATM target phosphorylation", "type": "cell-based", "details": "western blot", "outline": "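Mouse GL261 cells were irradiated (5 Gy) or not and exposed to test compound 0.3, 1 or 3 µM, or KU-60019 3 µM as reference ATM inhibitor, or neither. Extracts were western blotted for p-p53 S15 and p-KAP1 S824, with GAPDH or KAP1 as loading controls, using Dylight-800 anti-rabbit and Alexa Fluor-680 anti-mouse secondaries.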"}, "human glioma T98G cells": {"system": "human glioma T98G cells", "assay": "Radiosurvival colony-forming ability", "type": "cell-based", "details": "compared with KU-60019", "outline": "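T98G human glioma cells came from ATCC and grew in DMEM with 10% FBS and penicillin-streptomycin at 37°C, 5% CO2. Cultures were kept no longer than 2 months and tested mycoplasma-negative. Radiosensitization was scored as colony-forming ability after irradiation, with a reference ATM inhibitor run alongside.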"}}, "note": "“And” between values parts separate entries of the source, which are not always exact repeats. Equal values may be shown once.", "data": [{"compound": "CNC(=O)c1ccc(-c2cnc3cnc(-c4ccccc4)cn23)cc1", "note": "[AZ32]", "values": [{"measurement": "Radiosensitization of human glioma cell line panel", "setting": "[1]", "result": "all radiosensitized in vitro"}, {"measurement": "Sensitivity of U87/shp53 cells to AZ32 radiosensitization relative to parental cells", "setting": "U87/shp53 cells [2]", "result": "2–4 fold"}, {"measurement": "Triple+ cells (mitotic catastrophe) of all cells", "setting": "mouse GL261 glioma cells; AZ32 3 µM and radiation 2 Gy", "result": 4, "unit": "%"}, {"measurement": "Mitotic catastrophe in AZ32+IR over IR alone", "setting": "mouse GL261 glioma cells; AZ32 3 µM, 2 Gy", "result": 4, "unit": "fold"}, {"measurement": "Selectivity over ATR", "setting": "ATR", "result": "adequate selectivity over ATR"}, {"measurement": "Aberrant mitoses in shp53 cells relative to parental cells", "setting": "U87/shp53 cells [3]", "result": "4.2 fold and ~ 4 fold"}, {"measurement": "IC50", "setting": "pS1981ATM", "result": 310, "unit": "nM"}, {"measurement": "Survival versus radiation alone", "setting": "GL261 orthotopic glioma; AZ32 200 mg/kg p.o. QD, whole-head 137-Cs irradiation 4×2.5 Gy", "result": "significantly (p = 0.019) prolonged the survival"}, {"measurement": "Aberrant mitoses and polyploidy cells on addition of AZ32 before IR", "setting": "[4]", "result": "almost a doubling of aberrant mitoses and polyploidy cells"}, {"measurement": "Sensitivity to AZ32 and radiation by CFA", "setting": "[5]", "result": "more sensitive to AZ32 and radiation compared to mutant p53 cells"}, {"measurement": "Radiosensitization in radiosurvival colony-forming assay", "setting": "mouse GL261 cells", "result": "became more radiosensitive"}, {"measurement": "Enhancement of BBB penetration over AZ31", "setting": "[6]", "result": 8.7, "unit": "fold"}, {"measurement": "Radiation toxicity", "setting": "[7]", "result": "did not notice any radiation toxicity"}, {"measurement": "Cell permeability", "setting": "Cell permeability", "result": "high cell permeability"}, {"measurement": "Block of phosphorylation of p53 and KAP-1 after radiation", "setting": "[8]", "result": "blocked the phosphorylation of p53 and KAP-1 after radiation"}, {"measurement": "Survival of mice, AZ32 in combination with radiation", "setting": "[9]", "result": "survived much longer than mice in the radiation alone or AZ32 alone groups"}]}, {"compound": "C[C@@H]1CN(CC(=O)Nc2ccc3c(c2)Cc2cccc(-c4cc(=O)cc(N5CCOCC5)o4)c2S3)C[C@H](C)O1", "note": "[KU-60019, reference compound]", "values": [{"measurement": "Radiosensitization of GL261 tumors", "setting": "GL261 orthotopic glioma; administered intra-tumorally by CED immediately prior to radiation", "result": "radiosensitized by KU-60019 (p = 0.0001)"}]}, {"compound": "COCc1ccc(-c2ccc3ncc(C(N)=O)c(N[C@H](C)C4CCOCC4)c3c2)cn1", "note": "[AZ31, 6-[6-(methoxymethyl)-3-pyridinyl]-4-([(1R)-1-(tetrahydro-2H-pyran-4-yl)ethyl]amino)-3-quinolinecarboxamide]", "values": [{"measurement": "Block of phosphorylation of ATM targets", "setting": "[10]; p53-S15, KAP1-S824, ATM S1981", "result": "effectively blocked phosphorylation"}, {"measurement": "Potency compared to KU-60019 in blocking ATM target phosphorylation", "setting": "[10]; lanes 2–6", "result": "at least 10 fold"}, {"measurement": "Radiosensitization of GL261 tumors", "setting": "GL261 orthotopic glioma; administered orally, prolonged low radiation dose treatment schedule", "result": "unable to significantly radiosensitize tumors"}, {"measurement": "Radiosensitization by colony-forming ability", "setting": "human glioma T98G cells", "result": "radiosensitized cells to a similar extent as KU-60019"}]}]}
